Results as given in ChEMBL document CHEMBL5137066, “Discovery of BLU-945, a Reversible, Potent, and Wild-Type-Sparing Next-Generation EGFR Mutant Inhibitor for Treatment-Resistant Non-Small-Cell Lung Cancer” (J Med Chem, 2022).
The source made the active and inactive calls. No cut-off for these calls is given here.

Legend:
[1] = Plasma protein binding in cynomolgus monkey assessed as unbound fraction by ultracentrifugation method; assay type: ADME, cell-free, Macaca fascicularis
In short: (§1)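 Plasma protein binding determined by ultracentrifugation, reported as the unbound fraction.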

[2] = Volume of distribution at steady state in Sprague-Dawley rat at 1 mg/kg, iv; assay type: ADME, organism-based; details: in vivo, read-out: Vdss
[3] = Apparent permeability across apical to basolateral side in MDCK-MDR1 cells; assay type: ADME, cell-based, Canis lupus familiaris; details: dog
[4] = Half life in Sprague-Dawley rat at 1 mg/kg, iv; assay type: ADME, organism-based; details: in vivo
In short: (§2)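 Sprague–Dawley rats (n = 3), single IV bolus of 1 mg/kg in 10% DMSO, 10% solutol, 80% of a 20% HP-β-CD solution (in water or in saline, depending on compound). Clearance is plasma clearance after the IV bolus.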

[5] = Intrinsic clearance in human liver microsomes in presence of NADPH; assay type: ADME, Microsome
In short: (§3)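 Intrinsic clearance measured in isolated liver microsomes of each species with NADPH, expressed in μL/min/mg.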

[6] = Intrinsic clearance in cynomolgus monkey liver microsomes in presence of NADPH; assay type: ADME, Macaca fascicularis, Microsome; in short: as §3
[7] = Lipophilicity, logD of compound at pH 7.4; assay type: physicochemical; details: buffer
[8] = Intrinsic clearance in human hepatocytes assessed per million cells; assay type: ADME, cell-based, Hepatocyte
In short: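 Intrinsic clearance measured in isolated hepatocytes of each species, expressed in μL/min/million cells.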

[9] = Clearance in cynomolgus monkey at 0.5 mg/kg,iv; assay type: ADME, organism-based, Macaca fascicularis; details: in vivo
In short: (§4)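 Cynomolgus monkeys given a single IV bolus of 0.5 mg/kg in 5% DMSO + 5% kolliphor HS 15 + 90% saline. Clearance is plasma clearance after the bolus.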

[10] = Half life in cynomolgus monkey at 0.5 mg/kg, iv; assay type: ADME, organism-based, Macaca fascicularis; details: in vivo; in short: as §4
NCI-H1975 [11] = test: Antitumor activity against human NCI-H1975 cells xenografted in BALB/c mouse assessed as reduction in tumor volume at 30 mg/kg, po bid administered via oral gavage for 14 days; assay type: functional, organism-based; details: time 14.0 day
In short: (§5)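 Female BALB/c nude mice, 6–8 weeks old, inoculated s.c. in right flank with 5 × 10^6 NCI-H1975 cells in PBS:Matrigel 1:1. Randomized and dosed by oral gavage BID once mean tumor volume reached ~155 mm3. Tumor size and body weight measured every second day. Volume = 0.5ab2 (a, b long and short diameters). Plasma taken 2, 6, 12 h after the last dose for LC-MS/MS.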

NCI-H1975 [12] = test: Antitumor activity against human NCI-H1975 cells xenografted in BALB/c mouse assessed as reduction in tumor volume at 100 mg/kg , po bid administered via oral gavage for 14 days; assay type: functional, organism-based; details: time 14.0 day; in short: as §5
[13] = Toxicity in BALB/c nude mouse xenografted with human NCI-H1975 cells assessed as effect on body weight at 30 mg/kg, po bid administered via oral gavage for 14 days; assay type: organism-based; details: in vivo, 336 h, time 14 day; in short: as §5
[14] = Toxicity in BALB/c nude mouse xenografted with human NCI-H1975 cells assessed as effect on body weight at 100 mg/kg , po bid administered via oral gavage for 14 days; assay type: organism-based; details: in vivo, 336 h, time 14 day; in short: as §5
[15] = Toxicity in BALB/c nude mouse xenografted with human NCI-H1975 cells assessed as effect on body weight at 25 mg/kg , po qd administered via oral gavage for 14 days; assay type: organism-based; details: in vivo, 336 h, time 14 day
In short: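 Female BALB/c nude mice, 6–8 weeks old, bearing s.c. right-flank NCI-H1975 xenografts (5 × 10^6 cells in PBS:Matrigel 1:1). Once-daily oral gavage began at mean tumor volume ~155 mm3. Body weight and tumor size recorded every second day.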

[16] = Thermodynamic solubility of the compound at pH 1.5; assay type: physicochemical; details: buffer
[17] = Thermodynamic solubility of the compound at pH 6.5; assay type: physicochemical; details: buffer
[18] = Plasma protein binding in human assessed as unbound fraction by ultracentrifugation method; assay type: ADME, cell-free; in short: as §1
[19] = Plasma protein binding in rat assessed as unbound fraction by ultracentrifugation method; assay type: ADME, cell-free; in short: as §1
[20] = Plasma protein binding in dog assessed as unbound fraction by ultracentrifugation method; assay type: ADME, cell-free, Canis lupus familiaris; in short: as §1
[21] = Plasma clearance in Sprague-Dawley rat at 1 mg/kg, iv; assay type: ADME, organism-based; in short: as §2
[22] = Oral bioavailability in Sprague-Dawley rat at […]; assay type: ADME, organism-based; details: in vivo, dose 2.5 mg/kg
[23] = Plasma clearance in cynomolgus monkey at 0.5 mg/kg, iv; assay type: ADME, organism-based, Macaca fascicularis; in short: as §4
[24] = Volume of distribution at steady state in cynomolgus monkey at 0.5 mg/kg, iv; assay type: ADME, organism-based, Macaca fascicularis; details: in vivo, read-out: Vdss
[25] = Oral bioavailability in cynomolgus monkey at […], iv; assay type: ADME, organism-based, Macaca fascicularis; details: in vivo, dose 2.5 mg/kg
[26] = Plasma clearance in beagle dog at 0.5 mg/kg, iv; assay type: ADME, organism-based, Canis lupus familiaris
In short: (§6)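 Beagle dogs, single IV dose of 0.5 mg/kg in 5% DMSO + 5% kolliphor HS 15 + 90% saline. Clearance is plasma clearance.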

[27] = Half life in beagle dog at 0.5 mg/kg, iv; assay type: ADME, organism-based, Canis lupus familiaris; details: in vivo; in short: as §6
[28] = Volume of distribution at steady state in Beagle dog at 0.5 mg/kg, iv; assay type: ADME, organism-based, Canis lupus familiaris; details: in vivo, read-out: Vdss
[29] = Oral bioavailability in Beagle dog at […], iv; assay type: ADME, organism-based, Canis lupus familiaris; details: in vivo, dose 2.5 mg/kg
[30] = system: Ba/F3 EGFR-T790M/C797S/L858R; test: Antitumor activity against mouse Ba/F3 EGFR-T790M/C797S/L858R cells implanted in NOD SCID mouse assessed as reduction in tumor volume at 100 mg/kg, po bid administered via oral gavage for 14 days; assay type: functional, organism-based; details: time 14.0 day
[31] = system: Ba/F3 EGFR-Del19/T790M/C797S; test: Antitumor activity against osimertinib-resistant mouse Ba/F3 EGFR-Del19/T790M/C797S cells implanted in NOD SCID mouse assessed as reduction in tumor volume at 100 mg/kg , po bid administered via oral gavage for 14 days; assay type: functional, organism-based; details: time 14.0 day
NSCLC = assay type: functional, organism-based; details: Homo sapiens, dose 75-100 mg/kg, route po, time 56.0 day

Compound: CO[C@@H]1CCN(c2nccc(Nc3cc4c(C(C)C)ccc(N5C[C@H](CS(C)(=O)=O)[C@H]5C)c4cn3)n2)C[C@@H]1F [TIGOZERTINIB]
- Fu [1]: 3.5%
- Vd [2]: 2.3 L/kg
- Papp [3]: 8 10^-6 cm/s
- half-life [4]: 1.3 h
- CLH [5]: 89 µL/min/mg
- CLH [6]: 109 µL/min/mg
- logD [7]: 3.8
- CLH [8]: 23 µL/min
- clearance [9]: 4.9 mL/min/kg
- half-life [10]: 3.5 h
- Activity (NCI-H1975 [11]): Active
- Activity (NCI-H1975 [12]): Active
- Activity [13]: Non-Toxic
- Activity [14]: Non-Toxic
- Activity [15]: Non-Toxic
- Therm_solubility [16]: 11000 µg/mL
- Therm_solubility [17]: 10 µg/mL
- Fu [18]: 1.1%
- Fu [19]: 0.9%
- Fu [20]: 1.4%
- clearance [21]: 32.4 mL/min/kg
- F [22]: 48%
- clearance [23]: 4.9 mL/min/kg
- Vd [24]: 1.6 L/kg
- F [25]: 33%
- clearance [26]: 13.7 mL/min/kg
- half-life [27]: 4.9 h
- Vd [28]: 3.9 L/kg
- F [29]: 49%
- Activity [30]: Active
- Activity [31]: Active
- Activity (NSCLC): Active
